Data reported in ChEMBL document CHEMBL2417461, “Spectroscopic, computational modeling and cytotoxicity of a series of meso-phenyl and meso-thienyl-BODIPYs” (Bioorg Med Chem, 2013).
pIC50: −log10 of the molar value.

Experiments:
[1] = Dark toxicity in human Hep2 cells after 24 hrs by Cell Titre Blue assay; type: cell-based; conditions: HEp-2 cells
In short: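 HEp2 cells seeded 15,000/well. Compound at 12.5–400 μM (vehicle DMSO/Cremophor EL) for 24 h at 37 °C in the dark, five replicates per concentration. Washed, then 20% Cell Titer Blue for 4 h. Fluorescence read at 570/615 nm as % viable cells, IC50 taken from dose–response curves.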

[2] = system: HEp-2; assay: Phototoxicity in human Hep2 cells incubated for 24 hrs followed by 1.5 J/cm'2 light irradiation for 20 mins measured after 24 hrs by Cell Titre Blue assay; type: functional, cell-based; conditions: HEp-2, light or radiation study
In short: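 HEp2 cells given 3.125–200 μM compound for 24 h at 37 °C, then washed and refed. Irradiated on ice for 20 min with a 100 W halogen lamp through a 610 nm long-pass filter and a water IR filter, about 1.5 J/cm². After 24 h more, 20% Cell Titer Blue for 4 h, read at 570/615 nm. IC50 from dose–response curves.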

[3] = Ratio of IC50 for dark toxicity in human Hep2 cells to IC50 for phototoxicity in human Hep2 cells; type: cell-based; conditions: HEp-2 cells, read-out: Ratio IC50
[4] = Cellular uptake in human Hep2 cell mitochondria at 10 uM after 24 hrs by micro plate reader analysis; type: ADME; conditions: hep-2, 24 h
In short: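 HEp2 cells (DMEM:AMEM 50:50, 10% FBS) seeded 15,000/well, grown overnight, then given 10 μM compound in medium with 5% FBS for 0–24 h. Washed with PBS, lysed in 0.25% Triton X-100. Compound fluorescence read at 355/520 nm against standard curve, cell number by CyQuant at 485/520 nm. Uptake given per cell.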

[5] = Induction of singlet oxygen generation assessed as decrease in DPBF absorbance at 5 uM followed by 71 W light irradiation for 1 hr by spectrophotometry; type: physicochemical
In short: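 Compound at 5 μM with 50 μM DPBF in DMSO, 2 mL, irradiated 1 h with a 71 W source through a 500 nm long-pass filter. DPBF absorbance at 410 nm sampled every 15 min. Rate of absorbance decrease referenced to methylene blue at equal concentration.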

Row | Drug uptake [4] | Activity [5] | SMILES | IC50 at 24 h [1] [µM] | pIC50 [2] | selectivity ratio [3]
1 |  |  | COC(=O)c1ccc(C2=C3C(C)=CC(C)=[N+]3[B-](F)(F)n3c(C)cc(C)c32)cc1 | > 400 | < 4.00 | > 4
2 |  |  | CC1=CC(C)=[N+]2C1=C(c1cccs1)c1c(C)cc(C)n1[B-]2(F)F | > 300 | < 4.00 | > 3
3 |  |  | CC1=CC(C)=[N+]2C1=C(c1ccc(-c3cccs3)s1)c1c(C)cc(C)n1[B-]2(F)F | > 400 | < 4.00 | > 4
4 |  |  | CC1=CC(C)=[N+]2C1=C(c1ccc(-c3ccc(Br)s3)s1)c1c(C)cc(C)n1[B-]2(F)F | > 300 | 4.09 | > 3.5
5 | Active | Active | CC1=C(I)C(C)=[N+]2C1=C(c1ccccc1)c1c(C)c(I)c(C)n1[B-]2(F)F | > 400 | 4.57 | > 15
6 | Active | Active | COc1cc(OC)cc(C2=C3C(C)=C(I)C(C)=[N+]3[B-](F)(F)n3c(C)c(I)c(C)c32)c1 | > 400 | 5.40 | > 100
7 |  |  | CC1=C(I)C(C)=[N+]2C1=C(c1cc(C(C)(C)C)cc(C(C)(C)C)c1)c1c(C)c(I)c(C)n1[B-]2(F)F | > 400 | < 3.70 | > 2
8 | Active | Active | COc1ccc(C2=C3C(C)=C(I)C(C)=[N+]3[B-](F)(F)n3c(C)c(I)c(C)c32)cc1OC | > 400 | 5.12 | > 53
9 |  |  | COC(=O)c1ccc(C2=C3C(C)=C(I)C(C)=[N+]3[B-](F)(F)n3c(C)c(I)c(C)c32)cc1 | > 400 | < 3.70 | > 2
10 | Active |  | CC1=C(I)C(C)=[N+]2C1=C(c1ccc(Br)cc1)c1c(C)c(I)c(C)n1[B-]2(F)F | > 400 | 4.55 | > 15
11 | Active | Active | CC1=C(I)C(C)=[N+]2C1=C(c1cccs1)c1c(C)c(I)c(C)n1[B-]2(F)F | > 400 | 4.85 | > 30
12 |  |  | CC1=C(I)C(C)=[N+]2C1=C(c1ccc(-c3cccs3)s1)c1c(C)c(I)c(C)n1[B-]2(F)F | > 400 | < 3.70 | > 2
13 |  |  | CC1=C(I)C(C)=[N+]2C1=C(c1ccc(Br)s1)c1c(C)c(I)c(C)n1[B-]2(F)F | > 400 | < 3.70 | > 2
14 | Active | Active | CC1=C(I)C(C)=[N+]2C1=C(c1ccc(-c3ccc(Br)s3)s1)c1c(C)c(I)c(C)n1[B-]2(F)F | 8 | 5.46 | 2.3
15 |  |  | CC1=C(I)C(C)=[N+]2C1=C(c1c(F)c(F)c(F)c(F)c1F)c1c(C)c(I)c(C)n1[B-]2(F)F | > 400 | < 3.70 | > 2
